Experiments:
Human SphK1 = Human SphK1 (Homo sapiens, UniProt Q9NYA1); assay: Sphingosine kinase assay, in vitro inhibition of SphK1; format: biochemical; details: initial screen at 100 μM inhibitor
mouse SphK2 = target: T1, mouse SphK2 (Mus musculus, UniProt Q9JIA7); assay: Sphingosine kinase assay, in vitro inhibition of SphK2; format: biochemical; details: initial screen at 100 μM inhibitor
T1 sequence (Q9JIA7 1-617): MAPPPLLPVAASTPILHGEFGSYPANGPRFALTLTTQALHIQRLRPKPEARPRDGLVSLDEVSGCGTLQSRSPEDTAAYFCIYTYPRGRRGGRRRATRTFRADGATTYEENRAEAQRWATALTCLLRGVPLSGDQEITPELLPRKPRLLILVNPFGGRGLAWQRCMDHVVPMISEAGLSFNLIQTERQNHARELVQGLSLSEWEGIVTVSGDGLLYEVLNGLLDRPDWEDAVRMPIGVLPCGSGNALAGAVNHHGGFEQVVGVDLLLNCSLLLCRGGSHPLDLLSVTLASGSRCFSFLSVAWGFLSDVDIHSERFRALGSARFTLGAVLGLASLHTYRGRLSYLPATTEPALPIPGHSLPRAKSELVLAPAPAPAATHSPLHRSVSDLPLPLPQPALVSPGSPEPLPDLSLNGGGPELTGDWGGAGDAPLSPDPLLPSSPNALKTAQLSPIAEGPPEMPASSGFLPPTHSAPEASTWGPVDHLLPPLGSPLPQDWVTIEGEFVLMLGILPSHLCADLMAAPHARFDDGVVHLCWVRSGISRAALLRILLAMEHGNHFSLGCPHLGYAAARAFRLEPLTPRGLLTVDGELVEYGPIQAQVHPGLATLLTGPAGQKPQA

[1] = tested on: Akt and ERK phosphorylation; assay: Akt/ERK phosphorylation in U937 cells; format: cell-based, human; details: different concentrations, 16 h (legend: 24 h), Western blot
How it was run: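 U937 cells pretreated with test compound at a range of concentrations for 24 h (legend; the methods say times "usually 2 h"). Cells were washed in PBS, Dounce-lysed, and equal protein run on 10% SDS–PAGE, then transferred to nitrocellulose. Blots were blocked in 5% milk/TBS pH 7.4 with 0.1% Tween 20, probed 1 h with anti-ERK, p-ERK, Akt, p-Akt and β-actin (1:1000), then HRP anti-IgG (1:2000), with chemiluminescent detection. PD098059 (10 μM) served as ERK positive control.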

SphK2 = target: T2, SphK2 (Homo sapiens, UniProt Q9NRA0); assay: FTY720 phosphorylation in intact U937 cells; format: cell-based; details: U937 cells exposed to FTY720 and 10 μM inhibitor, 2 h; cell pellet, LC/MS
T2 sequence (Q9NRA0 1-654): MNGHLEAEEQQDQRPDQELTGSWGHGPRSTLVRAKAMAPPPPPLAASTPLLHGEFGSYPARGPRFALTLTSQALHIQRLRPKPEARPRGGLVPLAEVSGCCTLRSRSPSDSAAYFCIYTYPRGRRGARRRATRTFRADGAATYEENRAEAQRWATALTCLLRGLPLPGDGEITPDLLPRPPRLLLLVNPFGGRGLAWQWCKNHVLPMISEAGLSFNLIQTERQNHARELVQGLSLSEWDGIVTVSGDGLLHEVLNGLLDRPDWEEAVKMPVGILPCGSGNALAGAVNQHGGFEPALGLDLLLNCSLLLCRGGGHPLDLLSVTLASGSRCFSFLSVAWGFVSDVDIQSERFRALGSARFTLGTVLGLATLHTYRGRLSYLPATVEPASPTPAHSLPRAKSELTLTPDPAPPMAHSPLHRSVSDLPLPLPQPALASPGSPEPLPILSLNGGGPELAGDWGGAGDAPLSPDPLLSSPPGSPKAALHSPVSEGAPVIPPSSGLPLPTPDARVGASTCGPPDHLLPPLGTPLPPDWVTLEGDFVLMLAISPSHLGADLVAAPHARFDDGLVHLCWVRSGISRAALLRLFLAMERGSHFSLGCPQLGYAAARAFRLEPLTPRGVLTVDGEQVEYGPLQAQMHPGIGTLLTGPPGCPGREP
How it was run: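 Cultured U937 cells were given exogenous FTY720 plus 10 μM test compound for 2 h, then pelleted by centrifugation. Pellet FTY720 and FTY720-P were measured by LC/ESI-MS/MS: C18 reverse phase, water/methanol/formic acid gradient, 1 mL/min. MRM was 308.4→255.1 and 388.4→255.1, with C17S1P and C17-sphingosine as internal standards, quantified by peak area. Results are moles per million cells, means ± SD of three independent experiments, unpaired two-tailed t-test.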

U937 cells = assay: S1P levels in U937 cells; format: cell-based, human; details: LC/MS, data not shown

Sequence of Human SphK1 (Q9NYA1 whole entry): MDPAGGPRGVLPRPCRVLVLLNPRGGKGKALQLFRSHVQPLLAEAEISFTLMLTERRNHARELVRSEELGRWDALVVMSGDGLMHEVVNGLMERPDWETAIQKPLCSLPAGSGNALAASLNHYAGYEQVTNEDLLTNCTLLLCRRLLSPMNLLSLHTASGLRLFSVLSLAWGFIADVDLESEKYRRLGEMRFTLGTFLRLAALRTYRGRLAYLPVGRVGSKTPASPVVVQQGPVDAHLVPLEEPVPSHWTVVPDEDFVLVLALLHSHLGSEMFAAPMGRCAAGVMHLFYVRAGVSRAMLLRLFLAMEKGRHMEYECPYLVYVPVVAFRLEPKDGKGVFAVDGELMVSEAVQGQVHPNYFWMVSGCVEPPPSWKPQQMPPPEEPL

Compound | inhibition of SphK1, result in words (Human SphK1) | inhibition of SphK2, result in words (mouse SphK2) | Akt phosphorylation [1] | ERK phosphorylation [1] | accumulation of FTY720 in cells (SphK2) | production of FTY720-P (SphK2) | S1P levels (U937 cells)
CCCCCCCCc1ccc(C2CCC(=CC(=O)OC)CC2)cc1 (centres unmarked) [Compound 5, Methyl 2-(4-(4-octylphenyl)cyclohexylidene)acetate] | inactive against SphK1 | did not cross the 50% threshold |  |  |  |  | 
CCCCCCCCc1ccc(C2CCC(=CCO)CC2)cc1 (centres unmarked) [Compound 6, 2-(4-(4-Octylphenyl)cyclohexylidene)ethanol] | inactive against SphK1 | did not cross the 50% threshold |  |  |  |  | 
CCCCCCCCc1ccc(C2CCC(O)(C[N+](=O)[O-])CC2)cc1 (centres unmarked) [Compound 7, 1-(Nitromethyl)-4-(4-octylphenyl)cyclohexanol] | inactive against SphK1 | did not cross the 50% threshold |  |  |  |  | 
CCCCCCCCc1ccc(C2CCC(=NO)CC2)cc1 (centres unmarked) [Compound 8, 4-(4-Octylphenyl)cyclohexanone oxime] | inactive against SphK1 | did not cross the 50% threshold |  |  |  |  | 
CCCCCCCCc1ccc([C@H]2CC[C@H](O)CC2)cc1 [Compound 9, (1r,4r)-4-(4-Octylphenyl)cyclohexanol] | inactive against SphK1 | did not cross the 50% threshold |  |  |  |  | 
CCCCCCCCc1ccc([C@H]2CC[C@H]([N+](C)(C)C)CC2)cc1.[I-] [trans-12a, (1r,4r)-N,N,N-trimethyl-4-(4-octylphenyl)cyclohexanaminium iodide] |  |  | dose-dependent decrease | quantitatively inhibited | exaggerated the accumulation | significantly suppressed | no change
CCCCCCCCc1ccc([C@H]2CC[C@H]([N+](C)(C)CCC)CC2)cc1.[I-] [trans-12b, (1r,4r)-N,N-Dimethyl-4-(4-octylphenyl)-N-propylcyclohexanaminium iodide] |  |  | complete disappearance of p-Akt band | quantitatively inhibited | exaggerated the accumulation | significantly suppressed | no change

Reference: article PMC3748591 (Bioorganic & medicinal chemistry, 2011)
